High-throughput results from PubChem.
MrgX1 antag: antagonists of human MrgX1 receptor; Q96LB2; AID 588676; MRGX1-HEK293 calcium flux, Fluo-4, BAM8-22 antagonism; active compounds read low; actives 1.3% (n = 310,000); B-score at 10 µM;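 active means calcium-response B-score plate-corrected more than 3 library SD below zero, starting fluorescence within 5 deviations, no agonist response on first addition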;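 further: peak minus trough fluorescence over baseline after final BAM8-22 challenge near maximal dose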
Target sequence (Q96LB2 whole entry, looked up): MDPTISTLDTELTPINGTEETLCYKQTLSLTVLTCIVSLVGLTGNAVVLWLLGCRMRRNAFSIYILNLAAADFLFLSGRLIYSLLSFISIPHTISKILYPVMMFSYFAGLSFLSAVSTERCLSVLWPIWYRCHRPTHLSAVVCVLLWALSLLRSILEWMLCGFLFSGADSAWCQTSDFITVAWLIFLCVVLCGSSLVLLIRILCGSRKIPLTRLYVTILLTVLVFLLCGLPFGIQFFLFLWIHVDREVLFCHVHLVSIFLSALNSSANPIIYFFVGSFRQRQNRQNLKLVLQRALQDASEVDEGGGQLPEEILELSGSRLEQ
MrgX1 allo act: human MrgX1 positive allosteric modulation, primary screen; MrgX1-HEK293, Fluo-4 calcium flux, FDSS; active compounds read high; B-score at 10 µM; actives 0.63% (n = 310,000); AID 588675;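 active means plate-corrected calcium response at least 3 library SD above typical, normal starting fluorescence, not activating the receptor alone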;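 further: compound read alongside a low EC10 to EC30 dose of BAM8-22 agonist; peak minus trough fluorescence over baseline measured at the second addition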
MrgX1 ag: human MrgX1 receptor agonism, primary screen | Q96LB2 | MrgX1-HEK293 cells, Fluo-4 calcium fluorescence, agonist mode; active compounds read high | B-score at 10 µM | actives 0.44% (n = 310,000) | AID 588627;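 active means calcium response B-score plate-corrected fluorescence ratio at least 3 library SD, with starting fluorescence B-score inside 5 SD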
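Test system: Stable human MrgX1 HEK293 cell line | Schedule: Overnight plating before 1 h dye loading | Read-out basis: Baseline-normalised fluorescence change ratio, B-scored | Detection: Kinetic calcium dye fluorescence, Fluo-4 NW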
RGS4 act: RGS4 potentiation or activation. HEK293 M3R/inducible RGS4, carbachol calcium flux Fluo4; active compounds read low. B-score at 10 µM. actives 0.92% (n = 310,000);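 active means B-score of the integrated calcium signal more than 4 SD below the library mean, with starting fluorescence not abnormally high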;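 further: negative B-score means reduced calcium response which marks RGS4 activation or potentiation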
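Assay system: Inducible-RGS4 HEK293 cells carrying M3 receptor | Schedule: Compound preincubation 20 min at room temperature before agonist | Signal: Kinetic calcium fluorescence imaging with Fluo4-AM dye, 2 µM | Read-out basis: B score from integrated fluorescence ratio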
RGS4 inh: inhibitors of human RGS4 | HEK293 M3R/RGS4 inducible, Fluo-4 calcium flux; active compounds read high; triggered by carbachol at its EC20 | actives 0.45% (n = 310,000) | AID 463165 | B-score at 10 µM | P49798;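 active means B-score, a plate-corrected calcium signal, over three deviations above library mean, with baseline fluorescence within five deviations of library mean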;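 further: RGS4 expression induced by doxycycline in cells with stable M3 receptor; B-score is computed from the integrated fluorescence ratio over baseline after carbachol; higher B-score means a larger calcium signal and so more RGS4 inhibition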
Target sequence (P49798 whole entry, looked up): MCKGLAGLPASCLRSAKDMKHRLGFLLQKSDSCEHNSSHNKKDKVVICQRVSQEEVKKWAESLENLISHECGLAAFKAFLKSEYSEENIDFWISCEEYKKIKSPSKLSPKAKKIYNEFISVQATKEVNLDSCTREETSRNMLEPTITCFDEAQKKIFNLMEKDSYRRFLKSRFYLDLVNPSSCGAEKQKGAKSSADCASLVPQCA
MrgX1 antag conf: human MrgX1 receptor antagonism, re-confirmation screen; shares compounds with MrgX1 antag; MrgX1-HEK293, BAM8-22 calcium flux, Fluo-4; active compounds read low; remaining BAM8-22 calcium response % of control (active compounds read low), % at 10 µM; actives 19% (n = 2,300); AID 602420;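 active means remaining agonist calcium response no higher than 100% minus 3 SD of agonist-only control wells, with starting fluorescence near control levels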;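 further: agonist BAM8-22 given at a near maximal EC90 to ECmax level; peak minus minimum fluorescence divided by baseline after agonist addition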
HEK293 Ca flux: counter-screen for MrgX1 antagonists: effect in parental HEK293 cells; shares compounds with MrgX1 antag; Fluo-4 calcium fluorescence, FDSS; fluorescence ratio F(max-min)/F0 at 10 µM; actives 2% (n = 4,000); AID 624111;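 active means duplicate-averaged calcium fluorescence ratio at least three times the standard deviation of buffer wells, a nonspecific response in parental cells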
HEK293 Ca counter: MrgX1 allosteric activator counter-screen hit in parental HEK293 cells | actives 0.4% (n = 4,000) | shares compounds with MrgX1 antag | fluorescence ratio F(max-min)/F0 at 10 µM | AID 624114 | parental HEK293 calcium flux, Fluo-4 fluorescence ratio; active compounds read high;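 active means calcium fluorescence ratio, averaged over duplicates, at least 3 SD of the buffer-well ratio, meaning a nonspecific response in receptor-free cells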;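 further: untransfected parental HEK293 lacking MrgX1 used as counterscreen for MrgX1 allosteric activators; fluorescence change taken during the second addition on a kinetic imager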
HEK293 Ca cntr2: activity in parental HEK293 cells lacking MrgX1 receptor. Fluo-4 calcium fluorescence (FDSS); active compounds read high. AID 624115. shares compounds with MrgX1 antag. fluorescence ratio F(max-min)/F0 at 10 µM. actives 8.7% (n = 4,000);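 active means calcium fluorescence ratio at least three times the spread of buffer wells, meaning a non-specific response in parental cells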
* = called active by the depositor; i = inactive; . = no result given. An excerpt weighted towards active compounds, which were near 3.5% of everything screened.

SMILES	MrgX1 antag	MrgX1 allo act	MrgX1 ag	RGS4 act	RGS4 inh	MrgX1 antag conf	HEK293 Ca flux	HEK293 Ca counter	HEK293 Ca cntr2
O=C(NCCCn1ccnc1)c1cccc(S(=O)(=O)Nc2ccc(Br)cc2)c1	-4.55*	i	i	i	i	i	i	i	i
Cc1ccc2nc(C(C)O)[nH]c2c1 (stereo not given)	-7.07*	i	i	i	i	64.2%*	i	i	i
COc1ccccc1C(=O)N1C(CC(=O)Nc2cc(Cl)ccc2C)C(=O)NC2CCCCC21 (stereo not given)	-4.69*	i	i	i	i	i	i	i	i
Cc1ccc(SC[C@H](C)CN2CC[C@H](C(C)(C)C)CCC2=O)cc1	i	i	i	i	i	.	.	.	.
COc1cccc(CNc2ncnc3cc(OC)c(OC)cc23)c1	i	i	i	i	i	.	.	.	.
COc1ccccc1N1CCN(C(=O)CN(C)S(=O)(=O)c2cc(C)ccc2OC)CC1	i	i	i	i	i	.	.	.	.
Cc1ccc(C(=O)OCc2nnc(-c3ccccc3)o2)cc1S(=O)(=O)N1CCOCC1	-4.59*	i	i	i	i	82.8%*	i	i	i
COC(=O)c1ccc(CSc2nc(C)nc3sc(C)c(C)c23)o1	-7.36*	i	i	i	i	i	i	i	i
CCOC(=O)Nc1ccc2c(CN3C(=O)NC(CC)(CC)C3=O)cc(=O)oc2c1	-4.7*	i	i	i	i	80.9%*	i	i	i
COc1ccc(-n2c(COc3ccc(C)cc3)n[nH]c2=S)cc1	i	i	i	i	i	.	.	.	.
CSCc1ccc(C(=O)N2CCC(CCC(=O)N(C)Cc3ccccc3)CC2)o1	i	i	i	i	i	.	.	.	.
CC(C)(/C=N/NC(=O)CSCc1ccc(Cl)cc1)CCC#N	i	i	i	i	i	.	.	.	.
CCc1ccc2nc(N(CCN(C)C)C(=O)c3ccc4ncsc4c3)sc2c1	i	i	i	i	i	.	.	.	.
CCOc1c(Cl)cc(CNc2ccc(S(N)(=O)=O)cc2)cc1OC	i	i	i	i	i	.	.	.	.
FC(F)C(F)(F)c1cc(-c2ccc(Cl)cc2)n[nH]1	-6.71*	i	i	i	i	i	i	i	i
Cc1ccc(NC(=O)Nc2cccnc2)cc1Cl	-4.74*	i	i	i	i	80.1%*	i	i	i
COC(=O)c1cc(OC)c(OC)cc1NC(=S)NC(=O)c1ccco1	i	i	i	i	i	.	.	.	.
Cc1cccc(C(=O)Nc2nnc(SCC(=O)Nc3ccc4c(c3)oc3ccccc34)s2)c1	-10.7*	i	i	i	i	i	i	i	i
CCN(CC(=O)Nc1ccc2c(c1)OCCO2)C(=O)c1ccc(S(=O)(=O)N(C)C)cc1	i	i	i	i	i	.	.	.	.
COc1ccc(-c2nn(-c3ccccc3)cc2N)cc1	i	i	i	i	i	.	.	.	.
COc1ccccc1N(CC(=O)NC1CC2CCC1C2)S(=O)(=O)c1ccc(C)cc1 (stereo not given)	i	i	i	i	i	.	.	.	.
CC(C)N1CCN(Cc2ccsc2)CC1CCO (stereo not given)	i	i	i	i	i	.	.	.	.
CCOC(=O)CC(NC(=O)CCc1c(C)nc2ncnn2c1C)c1ccc(OC(C)C)cc1 (stereo not given)	i	i	i	i	i	.	.	.	.
S=C1SCN(Cc2cccnc2)CN1Cc1cccnc1	i	i	i	i	i	.	.	.	.
O=C(O)/C=C/C(=O)NCCC(c1ccccc1)c1ccccc1	i	i	i	i	i	.	.	.	.
SMILES	MrgX1 antag	MrgX1 allo act	MrgX1 ag	RGS4 act	RGS4 inh	MrgX1 antag conf	HEK293 Ca flux	HEK293 Ca counter	HEK293 Ca cntr2
O=c1cc(-c2ccccc2)c2ccc(O)c(CN3CCCCC3)c2o1	i	i	i	i	i	.	.	.	.
Cc1ccc(CNS(=O)(=O)c2ccc(C)s2)cc1	i	i	i	i	i	.	.	.	.
Fc1ccc(NC(=S)Nc2cccnc2)cc1Cl	-5.57*	i	i	i	i	i	i	i	i
COc1ccc(C)cc1S(=O)(=O)N(CC(=O)N1CCCC1)c1ccccc1	-5.82*	i	i	i	i	i	i	i	i
CCOC(=O)CSc1nc2ccc(N)cc2s1	i	i	i	i	i	.	.	.	.
Cc1ccc(C(CNS(=O)(=O)c2ccc(Cl)cc2)N2CCN(C)CC2)cc1 (stereo not given)	-4.96*	i	i	i	i	78.5%*	i	i	i
O=C(Nc1ccc(F)c(Cl)c1)Nc1cnccn1	-6.16*	i	i	i	i	i	i	i	i
CCC(=O)N1CCc2cc(Br)cc(S(=O)(=O)CC(=O)OC)c21	-5.91*	i	i	i	i	i	i	i	i
COc1cccc(C(=O)Nc2cccc(C(C)=O)c2)c1	-8.04*	i	i	i	i	i	i	i	i
CSc1ccccc1NC(=O)CCn1c(=O)sc2ccccc21	-6.32*	i	i	i	i	i	i	i	i
CC(c1ccccc1)C1CC(=O)N(Cc2ccccc2)C1=O (stereo not given)	i	i	i	i	i	.	.	.	.
Cn1c(SCC(=O)c2cc(Cl)c(Cl)s2)nnc1-c1ccco1	-4.78*	i	i	i	i	i	i	i	i
CN(Cc1ccco1)S(=O)(=O)c1cc(F)ccc1CN1C(=O)c2cccnc2C1=O	-4.88*	i	i	i	i	i	i	i	i
COc1cc2cc(CN(CCO)S(=O)(=O)c3ccccc3Cl)c(=O)[nH]c2cc1OC	-7.74*	i	i	i	i	i	i	i	i
O=C(c1ccccc1)c1c(O)nc(-c2ccccc2)n(-c2ccccc2)c1=O	-7.97*	i	i	i	i	i	i	i	i
